Consider one compound from ChEMBL document CHEMBL1152455, “Ribosome protection prevents azithromycin-mediated quorum-sensing modulation and stationary-phase killing of Pseudomonas aeruginosa” (2007).

The subject of test [1] is Pseudomonas aeruginosa. Description: Inhibition of rhamnolipid production in Pseudomonas aeruginosa PT1300 harboring vector pEX1.8 up to 50 ug/ml incubated for 24 hrs at 37 degC further 24 hrs at 25 degC. The test is classed as functional, organism-based. A digest of the protocol:
(§1)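 SW plates (M9 with 0.1% glutamate replacing NH4Cl, 0.2% glucose, 1 mM MgSO4) carried an azithromycin gradient of 0–50 μg/ml. Three-μl droplets of about 10^6 CFU were spotted at equal spacing. Plates were incubated 24 h at 37°C, then 24 h at 25°C.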

For test [2], the system named is Pseudomonas aeruginosa. As to the kind of experiment: Inhibition of swarming motility of Pseudomonas aeruginosa PT1308 expressing Clostridium perfringens 23S rRNA methylase ErmBP at 2 ug/ml after 18 hrs. In kind it is functional, organism-based. In short, it runs like this: (§2)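 Swarm plates were 0.5% agar M9 with 0.2% glucose, 1 mM MgSO4 and 0.05% glutamate as nitrogen source, containing azithromycin. Three μl of overnight LB culture was spotted, and plates were read after 18 h at 37°C.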

The test system of test [3] is Pseudomonas aeruginosa. Description: Inhibition of rhamnolipid production in Pseudomonas aeruginosa PT1323 harboring pAKRHL expressing rhlAB gene up to 50 ug/ml incubated for 24 hrs at 37 deg C further 24 hrs at 25 deg C. In kind it is functional, organism-based. In short, it runs like this:
as §1

Test [4] concerns Pseudomonas aeruginosa. As to the kind of experiment: Inhibition of swarming motility of Pseudomonas aeruginosa PT1300 harboring vector pEX1.8 at 2 ug/ml after 18 hrs. In kind it is functional, organism-based. In short, it runs like this:
as §2

Test [5] has as its system Pseudomonas aeruginosa. Description: Bactericidal activity against stationary-phase Pseudomonas aeruginosa PT1308 culture expressing Clostridium perfringens 23S rRNA methylase ErmBP assessed as effect on cell viability at 1 to 16 ug/ml after 22 hrs by plating serial dilution method. In kind it is functional, organism-based. In short, it runs like this:
(§3)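 Overnight LB cultures (with carbenicillin 100 μg/ml or gentamicin 15 μg/ml for plasmid strains) were diluted to OD600 0.05 in antibiotic-free LB and grown at 37°C to stationary phase. Azithromycin was added to 2-ml aliquots at similar cell densities, and incubation continued 20–22 h at 37°C. Viable counts came from serial dilutions plated on LB agar.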

The subject of test [6] is Pseudomonas aeruginosa. As to the kind of experiment: Bactericidal activity against stationary-phase Pseudomonas aeruginosa PT1300 culture harboring vector pEX1.8 after 20 to 22 hrs by plating serial dilution method. In kind it is functional, organism-based. A digest of the protocol:
as §3

Test [7] concerns Pseudomonas aeruginosa. As to the kind of experiment: Bactericidal activity against Pseudomonas aeruginosa PT1323 harboring rhlAB-encoding pAKRHL at 2 to 18 ug/ml after 22 hrs by plating serial dilution method. The test is classed as functional. A digest of the protocol:
as §3

In test [8] the test system is Pseudomonas aeruginosa. As to the kind of experiment: Bactericidal activity against Pseudomonas aeruginosa PT1332 rhlA mutant harboring vector pAK1900 at 2 to 18 ug/ml after 22 hrs by plating serial dilution method. The test is classed as functional. In short, it runs like this:
as §3

For test [9], the system named is Pseudomonas aeruginosa. As to the kind of experiment: Bactericidal activity against stationary-phase Pseudomonas aeruginosa PT1300 culture harboring vector pEX1.8 at 1 to 16 ug/ml after 22 hrs by plating serial dilution method in presence of 1 mM Mg2+. In kind it is functional, organism-based. A digest of the protocol: (§4)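 Stationary-phase LB cultures of PT1300 or PT1308 received azithromycin plus 1 mM MgSO4, then 22 h at 37°C. Viable counts came from serial dilutions plated on LB agar. Values are means ± standard deviations of three independent experiments.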

Test [10] has as its system Pseudomonas aeruginosa. Description: Inhibition of rhamnolipid production in azithromycin-hypersusceptible Pseudomonas aeruginosa 11B harboring mexX deletion mutant incubated for 24 hrs at 37 degC further 24 hrs at 25 degC. In kind it is functional, organism-based. In short, it runs like this:
as §1

In test [11] the test system is Pseudomonas aeruginosa. Description: Inhibition of elastase production in Pseudomonas aeruginosa PT1300 harboring vector pEX1.8 after 18 hrs by elastin Congo red assay. The test is classed as functional, organism-based. A digest of the protocol:
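Cultures grew 7 h in Pseudomonas broth. Supernatant was mixed with excess elastin Congo red (4 mg/ml) in 0.1 M Tris pH 7.4, 1 mM CaCl2 and held 18 h at 37°C. After centrifugation, A495 was read and expressed as OD495/OD600 of the culture. Values are means ± standard deviations of five independent experiments.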

Test [12] deals with Pseudomonas aeruginosa. As to the kind of experiment: Antimicrobial activity against exponential-phase Pseudomonas aeruginosa PT1323 cultures harboring mutation in bacterial rhlA protein and expressing rhamnosyltransferase rhlAB gene at 1 mg/ml after 18 hrs by susceptibility assay. The test is classed as functional, organism-based. In short, it runs like this:
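LB agar plates with an azithromycin gradient (maximal 1 mg/ml) were streaked with each strain. Plates were read after 18 h at 37°C.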

The test system of test [13] is Pseudomonas aeruginosa. As to the kind of experiment: Bactericidal activity against stationary-phase Pseudomonas aeruginosa PT1308 culture expressing Clostridium perfringens 23S rRNA methylase ErmBP at 1 to 16 ug/ml after 22 hrs by plating serial dilution method in presence of 1 mM Mg2+. In kind it is functional, organism-based. A digest of the protocol: as §4
The nature of test [14]: Ratio of bactericidal activity against Pseudomonas aeruginosa PT712 harboring mutation in bacterial rhlA protein to bactericidal activity against wild type Pseudomonas aeruginosa PAO1 PT5. The test is classed as functional. In short, it runs like this:
as §3

The test system of test [15] is Pseudomonas aeruginosa. As to the kind of experiment: Inhibition of rhamnolipid production in Pseudomonas aeruginosa 12B overexpressing mexXY incubated for 24 hrs at 37 degC further 24 hrs at 25 degC. The test is classed as functional, organism-based. In short, it runs like this: as §1

Active and inactive are the calls of the source. The calls are words filed in the database; no cut-off is given here.

Turning to `CC[C@H]1OC(=O)[C@H](C)[C@@H](O[C@H]2C[C@@](C)(OC)[C@@H](O)[C@H](C)O2)[C@H](C)[C@@H](O[C@@H]2O[C@H](C)C[C@H](N(C)C)[C@H]2O)[C@](C)(O)C[C@@H](C)CN(C)[C@H](C)[C@@H](O)[C@]1(C)O` [AZITHROMYCIN], the inhibition result in test [1], in test [4] and in test [10] was “Active” in each case. Also, the inhibition result in [2], in [3] and in test [15] was “inactive” throughout. The outcome in test [5], in [9], in test [12] and in [13] was inactive. In addition, the Activity result in test [6] was “Dose-dependent effect”; in test [7], 4; in test [8] it was 1. The inhibition entry in [11] was “Dose-dependent effect”. For the same compound, the Ratio in [14] was found to be 1000.
